Assay results from different studies.
Target: Receptor tyrosine-protein kinase erbB-4 (ERBB4, Homo sapiens, UniProt Q15303)
Concentration: 1 µM

Structure (SMILES)	read-out	technique	remaining binding [%]
CCCCN(CCCC)C(=O)CN1C[C@@H](c2cc(OC)c3c(c2)OCO3)[C@H](C(=O)O)[C@H]1CC(C)(C)CCC	cell-free assay	competition with immobilised ligand	95
COc1cnc(Nc2cccc(S(N)(=O)=O)c2)nc1N1CCN(c2ccccc2)C(=O)C1	binding	competition with immobilised ligand	100
CN(CCCC(F)(F)F)c1nccc(-c2cnn3ncccc23)n1	binding	–	72
O=C(c1ccc(Nc2ncc(Cl)c(-c3ccc(Cl)s3)n2)cc1)N1CCC(N2CCCC2)CC1	binding	competition with immobilised ligand	100
Cc1cnn2ncc(-c3ccnc(N(C)C)n3)c2c1	binding	–	65
COc1ccc2c(O[C@@H]3C[C@H]4C(=O)N[C@]5(C(=O)O)CC5/C=C\CCCCC[C@H](NC(=O)OC5CCCC5)C(=O)N4C3)cc(-c3csc(NC(=O)C(C)C)n3)nc2c1C (stereo partly shown)	cell-free assay	competition with immobilised ligand	100
COc1cnc(Nc2cccc(S(N)(=O)=O)c2)nc1N1CCN(c2ccccc2)CC1	binding	competition with immobilised ligand	86
O=C(Nc1c[nH]nc1C(=O)NC1CCNCC1)c1cc(F)cc(F)c1	binding	competition with immobilised ligand	100
C[C@H](NC(=O)c1cnc2n1[C@](C)(Cc1ccc(C#N)cc1)C(=O)N2c1cc(Cl)c(F)c(Cl)c1)C(=O)NC1(c2ccccn2)CC1	cell-free assay	competition with immobilised ligand	100
Nc1ncc2c(n1)-c1c([nH]c3ccc(C#CC4CC4)cc13)CCCC2	binding	competition with immobilised ligand	100
CCN1CCN(Cc2ccc(C(=O)Nc3ccc(C)c(Oc4ccc5c(c4)CC(=O)N5)c3)cc2C(F)(F)F)CC1	binding	competition with immobilised ligand	100
Cc1cnc(Nc2ccc(C(=O)N3CCC(N4CCCC4)CC3)cc2)nc1-c1cc2ccccc2s1	binding	competition with immobilised ligand	84
C=CC(=O)N1CCC(C(=O)NCC(=O)N2CCN(c3nc(-c4cnc(N)nc4C(F)F)nc(N4CCOCC4)n3)CC2)CC1	binding	competition with immobilised ligand	100
F[C@@H]1CCN(c2nccc(-c3cnn4ncccc34)n2)C1	binding	–	82
COc1cc(-c2cn(C3CCc4c(F)cccc4N(CC(F)(F)F)C3=O)nn2)ccc1-n1cnc(C)c1 (stereo not shown)	cell-free assay	competition with immobilised ligand	100
O=C(c1ccc(Nc2ncc(Cl)c(-c3cc4ccccc4s3)n2)cc1)N1CCC(N2CCCC2)CC1	binding	competition with immobilised ligand	98
CCC(=N\O)/C(C)=C/c1ccc(F)cc1	cell-free assay	competition with immobilised ligand	66
N[C@@H]1CCN(c2nccc(-c3cnn4ncccc34)n2)C1	binding	–	100
COc1ccc2c(c1)O[C@H](c1ccc(OC)c(OC)c1)C[C@@H]2NC(=O)C1(c2ccc3c(c2)OC(F)(F)O3)CC1	cell-free assay	competition with immobilised ligand	94
C[C@H]1CCN(c2nccc(-c3cnn4ncccc34)n2)C1	binding	–	81
COc1cccc(CNC(=O)c2nc3scc(COCc4ccc(C(=O)O)cc4)c3c(=O)[nH]2)c1	cell-free assay	competition with immobilised ligand	86.1
c1cnn2ncc(-c3ccnc(N4CCC45COC5)n3)c2c1	binding	–	76
